Experimental data reported in ChEMBL document CHEMBL3526048, “In vitro metabolism of rivoglitazone, a novel peroxisome proliferator-activated receptor γ agonist, in rat, monkey, and human liver microsomes and freshly isolated hepatocytes” (Drug Metab Dispos, 2011).

Tests used:
[1] = Drug metabolism in cynomolgus monkey liver microsomes assessed as formation of 3-(4-((6-methoxy-1-methyl-1H-benzo[d]imidazol-2-yl)methoxy)phenyl)-2-(methylthio)propanamide at 20 uM after 2 hrs by radio-HPLC/LC-MS/MS analysis in presence of NADPH-generating system/SAM; type: ADME, Macaca fascicularis
[2] = biological target: T1, UDP-glucuronosyltransferase 1A10 (Homo sapiens, UniProt Q9HAW8); test: Activity of human UGT1A10 expressed in microsomes isolated from baculovirus infected insect cell assessed as enzyme-mediated (2S,3S,4S,5R,6R)-6-((1-carboxy-2-(4-((6-methoxy-1-methyl-1H-benzo[d]imidazol-2-yl)methoxy)phenyl)ethylthio)carbonylamino)-3,4,5-trihydroxytetrahydro-2H-pyran-2-carboxylic acid formation at 20 uM after 4 hrs by radio-HPLC/LC-MS/MS analysis in presence of UDPGA; type: ADME
T1 sequence (Q9HAW8 whole entry): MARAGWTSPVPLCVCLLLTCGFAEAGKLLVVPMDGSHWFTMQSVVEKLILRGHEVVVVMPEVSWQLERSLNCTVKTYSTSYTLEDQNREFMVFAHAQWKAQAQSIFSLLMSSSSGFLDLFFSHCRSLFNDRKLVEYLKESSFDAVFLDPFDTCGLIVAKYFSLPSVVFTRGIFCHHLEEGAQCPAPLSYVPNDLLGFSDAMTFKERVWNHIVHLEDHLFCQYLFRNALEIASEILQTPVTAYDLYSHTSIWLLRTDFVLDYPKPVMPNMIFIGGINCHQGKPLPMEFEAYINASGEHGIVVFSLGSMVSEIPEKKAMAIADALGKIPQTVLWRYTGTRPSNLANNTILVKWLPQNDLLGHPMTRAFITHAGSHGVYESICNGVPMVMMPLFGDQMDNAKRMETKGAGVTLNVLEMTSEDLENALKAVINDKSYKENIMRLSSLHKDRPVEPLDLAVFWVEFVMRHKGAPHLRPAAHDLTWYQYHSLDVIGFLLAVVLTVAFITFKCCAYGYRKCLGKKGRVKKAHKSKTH
In short: (§1)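 Alamethicin (50 μg/mg protein, 15 min on ice) pretreated expressed human UGT microsomes (1 mg/ml protein) from baculovirus-infected insect cells. Incubation with [¹⁴C]rivoglitazone (20 μM) in 100 mM Tris-HCl (pH 7.5) with 10 mM MgCl₂, started by 5 mM UDPGA, 4 h at 37°C with shaking. UGT insect-cell control supersomes were run alongside. Acetonitrile stop, concentrated supernatant analysed by radio-HPLC, LC-MS and LC-MS/MS.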

[3] = biological target: T2, UDP-glucuronosyltransferase 1A1 (Homo sapiens, UniProt P22309); test: Activity of human UGT1A1 expressed in microsomes isolated from baculovirus infected insect cell assessed as enzyme-mediated 2-mercapto-3-(4-((6-methoxy-1-methyl-1H-benzo[d]imidazol-2-yl)methoxy)phenyl)propanoic acid formation at 20 uM after 4 hrs by radio-HPLC/LC-MS/MS analysis in presence of UDPGA; type: ADME; in short: as §1
T2 sequence (P22309 whole entry): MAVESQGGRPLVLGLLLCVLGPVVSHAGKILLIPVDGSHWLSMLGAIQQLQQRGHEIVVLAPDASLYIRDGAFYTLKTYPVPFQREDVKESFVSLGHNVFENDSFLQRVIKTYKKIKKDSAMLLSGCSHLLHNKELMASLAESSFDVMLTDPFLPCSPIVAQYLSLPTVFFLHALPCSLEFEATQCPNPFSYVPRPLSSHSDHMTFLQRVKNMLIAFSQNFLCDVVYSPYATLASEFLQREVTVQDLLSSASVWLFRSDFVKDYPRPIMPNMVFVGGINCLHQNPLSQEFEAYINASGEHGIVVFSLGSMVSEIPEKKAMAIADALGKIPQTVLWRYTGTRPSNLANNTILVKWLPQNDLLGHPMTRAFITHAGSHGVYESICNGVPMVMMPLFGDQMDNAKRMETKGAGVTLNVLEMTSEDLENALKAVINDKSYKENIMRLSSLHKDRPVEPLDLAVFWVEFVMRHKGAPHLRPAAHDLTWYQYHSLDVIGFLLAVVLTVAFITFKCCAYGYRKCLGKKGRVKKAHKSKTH

[4] = Drug metabolism in human hepatocytes assessed as formation of 2-mercapto-3-(4-((6-methoxy-1-methyl-1H-benzo[d]imidazol-2-yl)methoxy)phenyl)propanoic acid at 30 uM after 3 hrs by radio-HPLC/LC-MS/MS analysis in presence of UDPGA, UDPGA/SAM and NADPH-generating system; type: ADME, cell-based, Hepatocyte
Cytochrome P450 1A2 [5] = biological target: T3, Cytochrome P450 1A2 (Homo sapiens, UniProt P05177); test: Activity of human CYP1A2 expressed in microsomes isolated from baculovirus infected insect cell assessed as enzyme-mediated 3-(4-((6-methoxy-1-methyl-1H-benzo[d]imidazol-2-yl)methoxy)phenyl)-2-(methylsulfinyl)propanamide formation at 20 uM after 2 hrs by radio-HPLC/LC-MS/MS analysis in presence of NADPH-generating system/SAM; type: ADME
T3 sequence (P05177 whole entry): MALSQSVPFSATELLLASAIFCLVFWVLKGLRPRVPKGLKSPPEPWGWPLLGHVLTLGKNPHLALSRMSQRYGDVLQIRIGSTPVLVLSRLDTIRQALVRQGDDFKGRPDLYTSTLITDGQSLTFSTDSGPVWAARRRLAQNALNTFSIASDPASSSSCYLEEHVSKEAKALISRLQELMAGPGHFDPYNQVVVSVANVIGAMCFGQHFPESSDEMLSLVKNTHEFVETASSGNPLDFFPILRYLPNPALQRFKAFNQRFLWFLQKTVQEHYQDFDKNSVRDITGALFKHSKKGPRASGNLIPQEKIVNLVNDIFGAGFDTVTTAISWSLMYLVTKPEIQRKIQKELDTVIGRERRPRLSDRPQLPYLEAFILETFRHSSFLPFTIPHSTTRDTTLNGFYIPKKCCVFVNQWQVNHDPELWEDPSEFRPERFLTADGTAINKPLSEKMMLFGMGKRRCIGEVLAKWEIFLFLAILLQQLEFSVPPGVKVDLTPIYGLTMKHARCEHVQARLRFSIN

[6] = Drug metabolism in cynomolgus monkey liver microsomes assessed as formation of 2-amino-3-((1-carboxy-2-(4-((6-methoxy-1-methyl-1H-benzo[d]imidazol-2-yl)methoxy)phenyl)ethyl)disulfanyl)propanoic acid at 20 uM by radio-HPLC/LC-MS/MS analysis; type: ADME, Macaca fascicularis
[7] = Drug metabolism in cynomolgus monkey liver microsomes assessed as formation of 5-(4-((6-methoxy-1H-benzo[d]imidazol-2-yl)methoxy)benzyl)thiazolidine-2,4-dione at 20 uM after 2 hrs by radio-HPLC/LC-MS/MS analysis in presence of NADPH-generating system and NADPH-generating system/SAM; type: ADME, Macaca fascicularis
Cytochrome P450 2C19 = Cytochrome P450 2C19 (Homo sapiens, UniProt P33261); test: Activity of human CYP2C19 expressed in microsomes isolated from baculovirus infected insect cell assessed as enzyme-mediated 5-(4-((6-hydroxy-1-methyl-1H-benzo[d]imidazol-2-yl)methoxy)benzyl)thiazolidine-2,4-dione formation at 20 uM after 2 hrs by radio-HPLC/LC-MS/MS analysis in presence of NADPH-generating system and NADPH-generating system/SAM; type: ADME
In short: (§2)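 Baculovirus/insect-cell microsomes expressing single human CYPs, 1 mg/ml protein, with 50 mM potassium phosphate (pH 7.4) or 100 mM Tris-HCl (pH 7.5). NADPH-generating system: 2 mM NADP⁺, 20 mM glucose 6-phosphate, 2 units/ml G6PDH, 10 mM MgCl₂. [¹⁴C]rivoglitazone at 20 μM, 2 h at 37°C with shaking. Control used insect-cell control supersomes. Stopped with acetonitrile; supernatant concentrated under nitrogen; metabolites analysed by radio-HPLC, LC-MS and LC-MS/MS.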

Cytochrome P450 1A2 [8] = biological target: T3, Cytochrome P450 1A2; test: Activity of human CYP1A2 expressed in microsomes isolated from baculovirus infected insect cell assessed as enzyme-mediated 2-mercapto-3-(4-((6-methoxy-1-methyl-1H-benzo[d]imidazol-2-yl)methoxy)phenyl)propanoic acid formation at 20 uM after 2 hrs by radio-HPLC/LC-MS/MS analysis in presence of NADPH-generating system; type: ADME; in short: as §2

Sequence of Cytochrome P450 2C19 (P33261 whole entry): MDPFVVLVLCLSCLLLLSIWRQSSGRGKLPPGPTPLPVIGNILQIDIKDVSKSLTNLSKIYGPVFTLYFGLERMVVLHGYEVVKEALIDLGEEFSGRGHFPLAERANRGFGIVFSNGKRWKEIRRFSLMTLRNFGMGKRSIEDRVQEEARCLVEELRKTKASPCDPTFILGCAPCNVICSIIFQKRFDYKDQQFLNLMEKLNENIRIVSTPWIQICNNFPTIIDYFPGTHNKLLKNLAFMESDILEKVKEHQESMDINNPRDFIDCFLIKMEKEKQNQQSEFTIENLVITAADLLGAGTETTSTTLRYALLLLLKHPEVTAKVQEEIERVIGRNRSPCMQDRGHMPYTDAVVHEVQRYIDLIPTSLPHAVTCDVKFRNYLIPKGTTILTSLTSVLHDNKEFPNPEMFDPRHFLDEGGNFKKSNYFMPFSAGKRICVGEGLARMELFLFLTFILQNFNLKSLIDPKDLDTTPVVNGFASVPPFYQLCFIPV

Drug metabolism [1]: metabolite_detected | Drug metabolism [2]: metabolite_not_detected | Drug metabolism [3]: metabolite_not_detected | Drug metabolism [4]: metabolite_not_detected | Drug metabolism (Cytochrome P450 1A2 [5]): metabolite_not_detected | Drug metabolism [6]: metabolite_not_detected | Drug metabolism [7]: metabolite_detected | Drug metabolism (Cytochrome P450 2C19): metabolite_detected | Drug metabolism (Cytochrome P450 1A2 [8]): metabolite_detected
Compound: COc1ccc2nc(COc3ccc(C[14CH]4SC(=O)NC4=O)cc3)n(C)c2c1.Cl (racemic)
